Laboratory results as given in ChEMBL document CHEMBL3758175, “Bis-isatin hydrazones with novel linkers: Synthesis and biological evaluation as cytotoxic agents” (Eur J Med Chem, 2016).

Columns and labels:
[1] = biological target: Cyclin-dependent kinase 2/cyclin E1 (Homo sapiens, UniProt P24941); test: Inhibition of GST-tagged recombinant human CDK2/cyclin E expressed in insect SF-9 cells after 10 mins by scintillation counting analysis in presence of [gamma-33P]-ATP; set-up: species or system Sf9
MCF7 [2] = test: Cytotoxicity against human MCF7 cells assessed as cell viability after 24 hrs by crystal violet staining assay; format: functional, cell-based; details: MCF7, 24 h
[3] = Cytotoxicity against human HCT116 cells assessed as cell viability after 24 hrs by crystal violet staining assay; format: functional, cell-based; details: HCT-116, 24 h
Summary of the method: (§1)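 Cells were kept as monolayers in RPMI-1640 with 10% heat-inactivated FCS and 50 µg/ml gentamycin at 37 °C under 5% CO2. They were seeded at 3,000 cells/well and, 24 h later, washed with PBS (pH 7.2). Ten dilutions in fresh medium were added for 24 h at 37 °C, with a 1% DMSO vehicle control. Survivors were stained with crystal violet, lysed with 33% acetic acid and read at 490 nm against untreated cells. IC50 was taken from graphic plots; mean of at least three experiments.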

HepG2 [4] = test: Cytotoxicity against human HepG2 cells assessed as cell viability after 24 hrs by crystal violet staining assay; format: functional, cell-based; details: HepG2, 24 h; summary of the method: as §1
HepG2 [5] = test: Cytotoxicity against human HepG2 cells assessed as growth inhibition after 72 hrs by Sulforhodamine B colorimetric assay; format: functional, cell-based; details: HepG2, 72 h
[6] = Cytotoxicity against human KBV1 cells assessed as cell survival after 72 hrs by MTT assay; format: functional, cell-based; details: KB-V1, 72 h
[7] = Cytotoxicity against human KB3-1 cells assessed as cell survival after 72 hrs by MTT assay; format: functional, cell-based; details: KB 3-1, 72 h
MCF7 [8] = test: Induction of apoptosis in human MCF7 cells assessed as late apoptotic cells at IC50 after 24 hrs by annexin V-FITC/propidium iodide staining based flow cytometry relative to control; format: functional
MCF7 [9] = test: Induction of apoptosis in human MCF7 cells assessed as early apoptotic cells at IC50 after 24 hrs by annexin V-FITC/propidium iodide staining based flow cytometry (reference value: 3.70%); format: functional
MCF7 [10] = test: Induction of apoptosis in human MCF7 cells assessed as viable cells at IC50 after 24 hrs by annexin V-FITC/propidium iodide staining based flow cytometry (reference value: 96.3%); format: functional
MCF7 [11] = test: Cell cycle arrest in human MCF7 cells assessed as accumulation at G2/M phase at IC50 after 24 hrs by flow cytometric analysis relative to control; format: functional
MCF7 [12] = test: Cell cycle arrest in human MCF7 cells assessed as decrease in cell level at G0/G1 phase at IC50 after 24 hrs by flow cytometric analysis relative to control; format: functional; set-up: scale not given: the % may be the effect or the level left
MCF7 [13] = test: Cell cycle arrest in human MCF7 cells assessed as accumulation at pre-G phase at IC50 after 24 hrs by flow cytometric analysis relative to control; format: functional
MCF7 [14] = test: Induction of apoptosis in human MCF7 cells assessed as necrotic cells at IC50 after 24 hrs by annexin V-FITC/propidium iodide staining based flow cytometry relative to control; format: functional
MCF7 [15] = test: Induction of apoptosis in human MCF7 cells at IC50 after 24 hrs by annexin V-FITC/propidium iodide staining based flow cytometry relative to control; format: functional
MCF7 [16] = test: Cytotoxicity against human MCF7 cells assessed as growth inhibition after 72 hrs by Sulforhodamine B colorimetric assay; format: functional, cell-based; details: MCF7, 72 h
L1210 = test: Cytotoxicity against mouse L1210 cells assessed as cell growth inhibition by MTT assay; format: functional, cell-based

Row | SMILES | IC50 (MCF7 [2]) [µM] | IC50 [3] [µM] | IC50 (HepG2 [4]) [µM] | also measured
1 | O=C1/C(=C2\Nc3ccccc3C2=O)Nc2ccccc21 [INDIGO] | – | – | – | IC50 [1]: 1 µM
2 | O=C(N/N=C1\C(=O)Nc2ccc(Br)cc21)C(=O)N/N=C1\C(=O)Nc2ccc(Br)cc21 | 91.9 | 98.7 | 77.8 | –
3 | O=C1Nc2ccc(F)cc2/C1=N/Nc1nc(-c2ccccc2)nc2ccccc12 | – | – | – | IC50 (HepG2 [5]): 1 µM
4 | O=C1Nc2ccc(F)cc2/C1=N/NC(=O)c1cncc(C(=O)N/N=C2\C(=O)Nc3ccc(F)cc32)c1 | 38 | 24.5 | 76.3 | –
5 | COc1cccc2c1C(=O)c1c(O)c3c(c(O)c1C2=O)C[C@@](O)(C(=O)CO)C[C@@H]3O[C@H]1C[C@H](N)[C@H](O)[C@H](C)O1 [DOXORUBICIN] | – | 3.7 | 3.56 | –
6 | O=C1Nc2ccccc2/C1=N/NC(=O)c1cncc(C(=O)N/N=C2\C(=O)Nc3ccccc32)c1 | 39.1 | 39.2 | 72.7 | –
7 | O=C1Nc2ccc(Cl)cc2/C1=N/N=C1\C(=O)N(c2ccccc2)c2ccccc21 | – | – | – | IC50 [6]: 6.07 µM; IC50 [7]: 6.79 µM
8 | Cc1ccc2c(c1)/C(=N/NC(=O)c1[nH]c(C)c(C(=O)N/N=C3\C(=O)Nc4ccc(C)cc43)c1C)C(=O)N2 | 46.1 | 45.9 | > 100 | –
9 | COc1ccc2c(c1)/C(=N/NC(=O)c1c(C)c(C(=O)N/N=C3\C(=O)Nc4ccc(OC)cc43)n(C)c1C)C(=O)N2 | 1.84 | 3.31 | 6.99 | Activity (MCF7 [8]): 0.36%; Activity (MCF7 [9]): 25%; Activity (MCF7 [10]): 74.5%; fold change (FC) (MCF7 [11]): 1.83; Activity (MCF7 [12]): 18.5%; fold change (FC) (MCF7 [13]): 5; Activity (MCF7 [14]): 0.18%; fold change (FC) (MCF7 [15]): 6.7
10 | Cc1c(C(=O)N/N=C2\C(=O)Nc3ccccc32)c(C)n(C)c1C(=O)N/N=C1\C(=O)Nc2ccccc21 | > 100 | > 100 | > 100 | –
11 | Cc1ccc2c(c1)/C(=N/NC(=O)C(=O)N/N=C1\C(=O)Nc3ccc(C)cc31)C(=O)N2 | 55.9 | > 100 | > 100 | –
12 | Cc1[nH]c(C(=O)N/N=C2\C(=O)Nc3ccc(Br)cc32)c(C)c1C(=O)N/N=C1\C(=O)Nc2ccc(Br)cc21 | 36.7 | 37.3 | 32.4 | –
13 | O=C1Nc2ccc(Br)cc2/C1=N/NC(=O)c1cncc(C(=O)N/N=C2\C(=O)Nc3ccc(Br)cc32)c1 | 34.5 | 23.7 | 30.1 | –
14 | Cc1[nH]c(C(=O)N/N=C2\C(=O)Nc3ccc(F)cc32)c(C)c1C(=O)N/N=C1\C(=O)Nc2ccc(F)cc21 | 76.3 | 77 | 78.4 | –
15 | COc1ccc(-c2nc(N/N=C3\C(=O)Nc4ccc(Cl)cc43)c3ccccc3n2)cc1OC | – | – | – | IC50 (MCF7 [16]): 2.1 µM
16 | Cc1ccc2c(c1)/C(=N/NC(=O)N/N=C1\C(=O)Nc3ccc(C)cc31)C(=O)N2 | – | – | – | IC50 (L1210): 16 µM
17 | COc1ccc2c(c1)/C(=N/NC(=O)c1cncc(C(=O)N/N=C3\C(=O)Nc4ccc(OC)cc43)c1)C(=O)N2 | 66.5 | 45.4 | 36.5 | –
18 | Cc1ccc2c(c1)/C(=N/NC(=O)c1c(C)c(C(=O)N/N=C3\C(=O)Nc4ccc(C)cc43)n(C)c1C)C(=O)N2 | 29.9 | 38.6 | 22.1 | –
19 | Cc1[nH]c(C(=O)N/N=C2\C(=O)Nc3ccc([N+](=O)[O-])cc32)c(C)c1C(=O)N/N=C1\C(=O)Nc2ccc([N+](=O)[O-])cc21 | > 100 | > 100 | 86.9 | –
20 | O=C(N/N=C1\C(=O)Nc2ccc([N+](=O)[O-])cc21)C(=O)N/N=C1\C(=O)Nc2ccc([N+](=O)[O-])cc21 | 91.2 | 56.2 | 25.8 | –
21 | O=C1Nc2ccc([N+](=O)[O-])cc2/C1=N/NC(=O)c1cncc(C(=O)N/N=C2\C(=O)Nc3ccc([N+](=O)[O-])cc32)c1 | 88.8 | > 100 | 75.9 | –
22 | COc1ccc2c(c1)/C(=N/NC(=O)c1[nH]c(C)c(C(=O)N/N=C3\C(=O)Nc4ccc(OC)cc43)c1C)C(=O)N2 | 78.8 | > 100 | 83.5 | –
23 | Cc1[nH]c(C(=O)N/N=C2\C(=O)Nc3ccccc32)c(C)c1C(=O)N/N=C1\C(=O)Nc2ccccc21 | 69.2 | 76.5 | 30.1 | –
